From ChEMBL document CHEMBL1148372 (J Med Chem, 2004)
Activity calls are given as the source filed them. The calls are words filed in the database; no cut-off is given here.

Key:
[1] = target: T1, D(4) dopamine receptor (Homo sapiens) (UniProt P21917); experiment: In vitro efficacy tested on human D4.4 receptor were coexpressed with GRqo5 in HEK293 cells using FLIPR assay (Efficacy relative to 10 uM dopamine); assay type: cell-based
T1 sequence (whole entry): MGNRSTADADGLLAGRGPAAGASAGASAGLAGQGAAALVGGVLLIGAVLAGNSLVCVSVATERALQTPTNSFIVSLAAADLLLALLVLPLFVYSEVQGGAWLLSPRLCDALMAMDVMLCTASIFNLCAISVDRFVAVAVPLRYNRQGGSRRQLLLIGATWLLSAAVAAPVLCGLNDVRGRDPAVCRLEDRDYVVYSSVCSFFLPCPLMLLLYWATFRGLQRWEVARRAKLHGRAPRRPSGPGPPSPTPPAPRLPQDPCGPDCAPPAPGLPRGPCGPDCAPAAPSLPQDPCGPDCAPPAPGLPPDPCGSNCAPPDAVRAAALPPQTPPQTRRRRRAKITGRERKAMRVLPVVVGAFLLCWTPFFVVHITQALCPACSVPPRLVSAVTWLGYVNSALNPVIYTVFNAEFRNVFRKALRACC
How it was run: (§1)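 HEK293 cells coexpressing human D4.4 receptor and Gαqo5, plated at 20 000 cells/well and grown 2 days. Loaded 1 h at 23 °C with 4 µM Fluo-4 plus 0.04% Pluronic F-127 in DPBS, washed four times. Compound added, fluorescence read over 3 min.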

D(4) dopamine receptor [2] = target: T2, D(4) dopamine receptor (Homo sapiens, UniProt P21917); experiment: In vitro EC50 tested on HEK293 cells co-transfected with human Dopamine receptor D4.4 using FLIPR assay; assay type: cell-based; how it was run: as §1
T2 sequence (P21917 whole entry): T1 sequence (whole entry)

[3] = target: T1, D(4) dopamine receptor (Homo sapiens); experiment: In vitro efficacy tested on human Dopamine receptor D4.4 were co-expressed with GRqo5 in HEK293 cells using FLIPR assay (Efficacy relative to 10 uM dopamine); assay type: cell-based; how it was run: as §1
Rattus norvegicus [4] = experiment: In vivo maximal penile erection in rats 60 min after subcutaneous administration; assay type: functional
How it was run: (§2)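 Conscious male Wistar rats, adapted 60 min to a dim red-lit room, tested between 9:00 a.m. and 3:00 p.m. Dosed subcutaneously, then caged singly and observed directly for 60 min. Percent incidence is the share of animals with one or more erections; 8–30 animals per group. Maximally effective dose is the dose giving peak incidence, with significance versus control.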

Rattus norvegicus [5] = experiment: In vivo maximal effective dose tested in rats for erection 60 min after subcutaneous administration; assay type: functional; how it was run: as §2
[6] = target: D(2) dopamine receptor (Rattus norvegicus) (UniProt P61169); experiment: In vitro efficacy tested on rat Dopamine receptor D2 were co-expressed with GRqo5 in HEK293 cells using FLIPR assay (Efficacy relative to 10 uM dopamine); assay type: cell-based
D(2) dopamine receptor (Rattus norvegicus), sequence (P61169 whole entry): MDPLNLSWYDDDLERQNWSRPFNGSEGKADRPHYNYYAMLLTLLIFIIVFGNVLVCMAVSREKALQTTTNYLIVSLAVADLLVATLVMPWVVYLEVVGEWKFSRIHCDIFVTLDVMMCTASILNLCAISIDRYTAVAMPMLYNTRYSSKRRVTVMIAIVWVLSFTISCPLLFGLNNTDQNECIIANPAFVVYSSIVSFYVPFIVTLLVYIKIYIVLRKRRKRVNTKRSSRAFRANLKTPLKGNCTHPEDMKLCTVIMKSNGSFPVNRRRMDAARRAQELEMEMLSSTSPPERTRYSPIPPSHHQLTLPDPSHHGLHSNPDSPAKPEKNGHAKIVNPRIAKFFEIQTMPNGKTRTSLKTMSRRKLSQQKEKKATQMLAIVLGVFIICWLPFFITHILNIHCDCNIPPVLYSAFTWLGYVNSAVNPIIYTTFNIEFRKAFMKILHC

D(4) dopamine receptor [7] = target: T3, D(4) dopamine receptor (Rattus norvegicus, UniProt P30729); experiment: In vitro effective concentration tested on HEK293 cells co-transfected with rat Dopamine receptor D4 using FLIPR assay; assay type: cell-based
T3 sequence (P30729 whole entry): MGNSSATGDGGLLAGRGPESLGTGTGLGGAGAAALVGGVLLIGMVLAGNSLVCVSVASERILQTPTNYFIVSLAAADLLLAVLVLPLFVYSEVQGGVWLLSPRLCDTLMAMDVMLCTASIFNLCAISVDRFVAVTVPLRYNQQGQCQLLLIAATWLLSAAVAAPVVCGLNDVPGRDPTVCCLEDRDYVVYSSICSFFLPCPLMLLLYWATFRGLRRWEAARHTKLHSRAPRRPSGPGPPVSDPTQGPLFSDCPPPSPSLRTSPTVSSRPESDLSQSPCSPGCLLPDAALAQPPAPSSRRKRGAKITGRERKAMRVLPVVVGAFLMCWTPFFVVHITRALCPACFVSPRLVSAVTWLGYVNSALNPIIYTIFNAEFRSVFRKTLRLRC

D(4) dopamine receptor [8] = target: T2, D(4) dopamine receptor; experiment: In vitro binding affinity tested on HEK293 cells co-transfected with human D4.4 receptor using [3H]spiperone as a radioligand […]; assay type: cell-based
How it was run: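 Competition binding to membranes from HEK-293 cells transfected with human D4.4, stored at −80 °C. Radioligand was 0.1 nM [3H]-spiperone, incubated 2 h in 50 mM Tris-HCl pH 7.4 with 5 mM KCl, 120 mM NaCl, 5 mM MgCl2 and 1 mM EDTA. Compounds were in buffer with 0.1% ascorbic acid. Samples were filtered through glass fibre and washed three times with cold Tris. Bound radioactivity was counted by scintillation to give Ki.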

D(4) dopamine receptor [9] = target: T2, D(4) dopamine receptor; experiment: In vitro inhibitory concentration tested on human D4.4 receptor in HEK293 cells using FLIPR assay; assay type: cell-based
D(4) dopamine receptor [10] = target: T2, D(4) dopamine receptor; experiment: In vitro effective concentration tested on HEK293 cells co-transfected with human D4.4 receptor using FLIPR assay; assay type: cell-based
How it was run: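 Human D4.4 receptor co-expressed with Gαqo5 in HEK293 cells, plated at 20 000 cells/well and grown 2 days. Loaded with 4 µM Fluo-4 and 0.04% Pluronic F-127 in DPBS with glucose and pyruvate for 1 h at 23 °C, then washed. Compound added and fluorescence read over 3 min on FLIPR. […] EC50 is the concentration giving half-maximal response.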

Structure (SMILES) | Efficacy [1] | EC50 (D(4) dopamine receptor [2]) [nM] | Efficacy [3] [%] | further results
CCc1ccccc1N1CCN(Cc2nc3ccccc3[nH]2)CC1 | inactive | – | – | –
O=[N+]([O-])c1cccnc1N1CCN(Cc2nc3ccccc3[nH]2)CC1 | inactive | – | – | –
c1ccc(C2CCN(Cc3nc4ccccc4[nH]3)CC2)nc1 | – | 14 | 51 | –
Brc1cc(Br)c2[nH]c(CN3CCN(c4ccccn4)CC3)nc2c1 | – | 416 | 37 | Activity (Rattus norvegicus [4]): 60%; Effective dose (Rattus norvegicus [5]): 0.03 µM/kg
Fc1cccnc1N1CCN(Cc2nc3ccccc3[nH]2)CC1 | – | 24 | 27 | Activity (Rattus norvegicus [4]): 75%; Effective dose (Rattus norvegicus [5]): 0.01 µM/kg
N#Cc1ccccc1N1CCN(Cc2nc3ccccc3[nH]2)CC1 | – | 14.6 | 46 | Activity (Rattus norvegicus [4]): 65%; Effective dose (Rattus norvegicus [5]): 0.003 µM/kg
Fc1ccccc1N1CCN(Cc2nc3ccccc3[nH]2)CC1 | – | 14.7 | 42 | Activity (Rattus norvegicus [4]): 70%; Effective dose (Rattus norvegicus [5]): 0.01 µM/kg
CC(C)n1c(CN2CCN(c3ccccn3)CC2)nc2ccccc21 | inactive | – | – | –
c1ccc(N2CCN(CCc3nc4ccccc4[nH]3)CC2)nc1 | – | 23 | 62 | –
O=[N+]([O-])c1ccccc1N1CCN(Cc2nc3ccccc3[nH]2)CC1 | – | 3.9 | 40 | –
NCCc1ccc(O)c(O)c1 [DOPAMINE] | – | – | – | Efficacy [6]: 100%; EC50 (D(4) dopamine receptor [7]): 2.4 nM
CSc1ccccc1N1CCN(Cc2nc3ccccc3[nH]2)CC1 | – | 86 | 42 | –
CCOc1ccccc1N1CCN(Cc2nc3ccccc3[nH]2)CC1 | – | 25 | 31 | –
Clc1ccc(N2CCN(Cc3nc4ccccc4[nH]3)CC2)nn1 | inactive | – | – | –
C[C@H]1CN(c2ccccn2)CCN1Cc1nc2ccccc2[nH]1 | – | 52 | 43 | –
Clc1ccccc1N1CCN(Cc2nc3ccccc3[nH]2)CC1 | – | 7.2 | 39 | –
Cc1ccc(C)c(N2CCN(Cc3nc4ccccc4[nH]3)CC2)c1 | – | – | – | Ki (D(4) dopamine receptor [8]): 3.8 nM; IC50 (D(4) dopamine receptor [9]): 1 nM
C1=C(c2ccccc2)CCN(Cc2nc3ccccc3[nH]2)C1 | – | – | 48 | EC50 (D(4) dopamine receptor [10]): 228 nM
C1=C(c2ccccn2)CCN(Cc2nc3ccccc3[nH]2)C1 | – | – | 63 | Activity (Rattus norvegicus [4]): 75%; Effective dose (Rattus norvegicus [5]): 0.03 µM/kg; EC50 (D(4) dopamine receptor [10]): 11 nM
Oc1ccc(N2CCN(Cc3nc4ccccc4[nH]3)CC2)nn1 | inactive | – | – | –
Cc1ccc(N2CCN(Cc3nc4ccccc4[nH]3)CC2)cc1C | – | – | – | Ki (D(4) dopamine receptor [8]): 1.5 nM; IC50 (D(4) dopamine receptor [9]): 5 nM
CN(C)C(=O)n1c(CN2CCN(c3ccccn3)CC2)nc2ccccc21 | inactive | – | – | –

Structure (SMILES) | Efficacy [1] | EC50 (D(4) dopamine receptor [2]) [nM] | Efficacy [3] [%] | further results
CS(=O)(=O)c1cccnc1N1CCN(Cc2nc3ccccc3[nH]2)CC1 | – | 136 | 27 | –
COc1ccc2[nH]c(CN3CCN(c4ccccn4)CC3)nc2c1 | inactive | – | – | –
c1ccc(Cc2ccccc2N2CCN(Cc3nc4ccccc4[nH]3)CC2)nc1 | inactive | – | – | –
Fc1ccc2[nH]c(CN3CCN(c4ccccn4)CC3)nc2c1 | – | 8 | 57 | Activity (Rattus norvegicus [4]): 75%; Effective dose (Rattus norvegicus [5]): 0.01 µM/kg
Clc1cccnc1N1CCN(Cc2nc3ccccc3[nH]2)CC1 | inactive | – | – | –
Oc1ccccc1N1CCN(Cc2nc3ccccc3[nH]2)CC1 | inactive | – | – | –
COc1ccccc1C1CCN(Cc2nc3ccccc3[nH]2)CC1 | – | 100 | 34 | –
Cc1cccc(N2CCN(Cc3nc4ccccc4[nH]3)CC2)n1 | – | 36.2 | 36 | Activity (Rattus norvegicus [4]): 62%; Effective dose (Rattus norvegicus [5]): 0.03 µM/kg
c1cnnc(N2CCN(Cc3nc4ccccc4[nH]3)CC2)c1 | inactive | – | – | –
c1ccc(Cn2c(CN3CCN(c4ccccn4)CC3)nc3ccccc32)cc1 | inactive | – | – | –
Cn1c(CN2CCN(c3ccccn3)CC2)nc2ccccc21 | inactive | – | – | –
COc1ccccc1N1CCN(Cc2nc3ccccc3[nH]2)CC1 | – | 12.4 | 48 | Activity (Rattus norvegicus [4]): 60%; Effective dose (Rattus norvegicus [5]): 0.01 µM/kg
Cc1cccc(C)c1N1CCN(Cc2nc3ccccc3[nH]2)CC1 | inactive | – | – | –
c1cnc(N2CCN(Cc3nc4ccccc4[nH]3)CC2)nc1 | – | 44.8 | 49 | Activity (Rattus norvegicus [4]): 85%; Effective dose (Rattus norvegicus [5]): 0.1 µM/kg
CCc1cnc(N2CCN(Cc3nc4ccccc4[nH]3)CC2)nc1 | inactive | – | – | –
CN1CCc2cccc3c2[C@H]1Cc1ccc(O)c(O)c1-3 [APOMORPHINE] | – | – | – | Activity (Rattus norvegicus [4]): 91%; Effective dose (Rattus norvegicus [5]): 0.1 µM/kg; Efficacy [6]: 103%; EC50 (D(4) dopamine receptor [7]): 5.5 nM
N#Cc1cccnc1N1CCN(Cc2nc3ccccc3[nH]2)CC1 | – | 13.9 | 50 | –
FC(F)(F)c1ccnc(N2CCN(Cc3nc4ccccc4[nH]3)CC2)n1 | inactive | – | – | –
C[C@@H]1CN(c2ccccn2)CCN1Cc1nc2ccccc2[nH]1 | – | 64 | 34 | –
CCn1c(CN2CCN(c3ccccn3)CC2)nc2ccccc21 | inactive | – | – | –
O=C(N1CCCC1)n1c(CN2CCN(c3ccccn3)CC2)nc2ccccc21 | inactive | – | – | –
